# Data taken from ChEMBL document CHEMBL2157993, “Urea-based inhibitors of Trypanosoma brucei methionyl-tRNA synthetase: selectivity and in vivo characterization” (J Med Chem, 2012).
# Activity calls are given as the source filed them. The calls are words filed in the database; no cut-off is given here.
# Key:
# [1] = tested on: Trypanosoma brucei; experiment: Binding affinity to Trypanosoma brucei MetRS at 100 uM by thermal shift assay
# In short: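 Thermal shift (ΔTm) read-out with T. brucei MetRS at 0.4 mg/ml and 5% DMSO; otherwise per an earlier protocol. The test agent was at the single concentration in the curator's line. Repeated three times independently.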
# [2] = Inhibition of Trypanosoma brucei MetRS aminoacylation activity assessed as reduction in [3H]methionine incorporation into Escherichia coli tRNA pre-incubated for 15 mins before tRNA addition and measured after 120 mins by scintillation counting
# In short: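 Recombinant enzyme at 10 nM, preincubated 15 min with 12-point two-fold inhibitor dilutions in 25 mM HEPES pH 7.9, 10 mM MgCl2, 50 mM KCl, spermine, BSA, DTT, 1% DMSO and pyrophosphatase. Reaction started with 400 μg/mL E. coli tRNA, 0.1 mM ATP and 250 nM [3H]methionine, run 120 min at room temperature. TCA-precipitated and filtered for scintillation counting. Quadruplicate, with IC50 by sigmoidal fit.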
# [3] = Selectivity ratio of IC50 for human MetRS to IC50 for Trypanosoma brucei MetRS
# In short: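 Ratio of the human mitochondrial MetRS IC50 to the T. brucei MetRS IC50, each from a [3H]methionine aminoacylation assay.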
# [4] = tested on: Trypanosoma brucei brucei; experiment: Growth inhibition of Trypanosoma brucei brucei 427 blood stream forms after 48 hrs by alamar blue assay; type: functional, organism-based; details: Trypanosoma brucei, 427, 48 h
# In short: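 Strain 427 bloodstream forms cultured in HMI-9 with 10% FBS at 37°C, 5% CO2. Triplicate wells seeded at 5×10^4 trypomastigotes with serial compound dilutions from 20 mM DMSO stocks. AlamarBlue read-out at 48 h, with pentamidine as the positive control.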
# [5] = Cytotoxicity against human CRL8155 cells incubated for 48 hrs by alamar blue assay; type: cell-based; details: CRL8155, 48 h
# In short: (§1)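 […] cells in RPMI or HepG2 cells in DMEM/F-12, each with 10% serum, seeded at 5×10^3 per well. Exposed to serial compound dilutions for 48 h.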
# [6] = Permeability across MDCK2-MDR1 cells expressing MDR1 at 3 uM in absence of 2 uM P-gp inhibitor Elacridal by mass spectroscopy; type: ADME, cell-based, Canis lupus familiaris; details: dog, mdck-ii
# In short: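 MDR1-MDCKII cells seeded on Transwell inserts and assayed 3 days later at 37°C in HBSS with glucose and HEPES. Monolayers preincubated about 30 min with or without 2 μM elacridar, then given compound at 3 μM final (apical). After 60 min shaking, both chambers were sampled for MS. Integrity checked by Lucifer Yellow and TEER. Triplicate. Papp(A-B) and AQ calculated.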
# [7] = (§2) Cmax in mouse at 50 mg/kg, po administered as single dose measured over 6 hrs by MS/MS method; type: ADME, organism-based; set-up: dose 50 mg/kg, route oral; details: in vivo
# In short: (§3)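 Mice, three per group, given one oral dose of 50 mg/kg in 5% DMSO, 3% EtOH, 7% Tween 80 in saline. Tail-snip blood taken at 0.5, 1, 2, 3, 4 and 6 h. Plasma extracted with acetonitrile and quantified by LC-MS/MS.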
# [8] = Tmax in mouse at 50 mg/kg, po administered as single dose measured over 6 hrs by MS/MS method; type: ADME, organism-based; set-up: dose 50 mg/kg, route oral; details: in vivo; in short: as §3
# [9] = (§4) Half life in mouse at 50 mg/kg, po administered as single dose measured over 6 hrs by MS/MS method; type: ADME, organism-based; set-up: dose 50 mg/kg, route oral; details: in vivo; in short: as §3
# [10] = (§5) AUC in mouse at 50 mg/kg, po administered as single dose measured over 6 hrs by MS/MS method; type: ADME, organism-based, Plasma; set-up: time < 6 hr, dose 50 mg/kg, route oral; details: plasma; in short: as §3
# [11] = target: ATP-dependent translocase ABCB1 (Homo sapiens, UniProt P08183); experiment: Binding affinity to MDR1 expressed in MDCK2 cells assessed as absorptive quotient at 3 uM in absence of 2 uM by mass spectroscopy; type: ADME, cell-based; details: dog, mdck-ii
# In short: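 Monolayers preincubated about 30 min with or without 2 μM elacridar, then given compound at 3 μM final (apical). After 60 min shaking, both chambers were sampled for MS. Integrity checked by Lucifer Yellow and TEER. Triplicate. Papp(A-B) and AQ calculated.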
# [12] = Selectivity index, ratio of EC50 for human CRL8155 cells to EC50 for Trypanosoma brucei brucei 427; type: toxicity; details: read-out: Ratio EC50
# [13] = Selectivity index, ratio of EC50 for human HepG2 cells to EC50 for Trypanosoma brucei brucei 427; type: toxicity, cell-based; details: read-out: Ratio EC50
# [14] = tested on: HepG2; experiment: Cytotoxicity against human HepG2 cells incubated for 48 hrs by alamar blue assay; type: cell-based; details: HepG2, 48 h; in short: as §1
# [15] = tested on: Mus musculus; experiment: as §2; type: ADME, organism-based; set-up: dose 50 mg/kg, route oral; details: in vivo, 6 h; in short: as §3
# [16] = tested on: Mus musculus; experiment: as §4; type: ADME, organism-based; set-up: dose 50 mg/kg, route oral; details: in vivo, 6 h; in short: as §3
# [17] = tested on: Mus musculus; experiment: as §5; type: ADME, organism-based, Plasma; set-up: time < 6 hr, dose 50 mg/kg, route oral; details: in vivo, 6 h; in short: as §3
# [18] = tested on: Trypanosoma brucei rhodesiense; experiment: Antiparasitic activity against Trypanosoma brucei rhodesiense STIB900 infected in Swiss Webster mouse assessed as reduction in parasitemia at 50 mg/kg, po dosed 24 hrs post infection every 12 hrs for 4 days measured 48 hrs post infection by microscopy; type: functional; set-up: scale not given: the % may be the effect or the level left
# In short: (§6)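 Female Swiss Webster (CFW) mice, 6-8 weeks old, five per group. Each infected IP at time 0 with 1×10^4 bloodstream-form STIB900 in 0.2 ml. Compound in 5% DMSO, 3% EtOH, 7% Tween 80 in saline, given by oral gavage (0.2 mL). Vehicle-only group dosed alongside. Parasitemia read daily by wet-mount microscopy of tail blood. Unpaired t-tests per day.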
# [19] = tested on: Trypanosoma brucei rhodesiense; experiment: Antiparasitic activity against Trypanosoma brucei rhodesiense STIB900 blood stream forms incubated for 48 hrs by alamar blue assay; type: functional, organism-based; details: STIB900, 48 h
# [20] = tested on: Mus musculus; experiment: Toxicity in Trypanosoma brucei rhodesiense STIB900 infected Swiss Webster mouse at 50 mg/kg, po dosed 24 hrs post infection every 12 hrs for 4 days; type: organism-based; set-up: dose 50 mg/kg, route oral; details: in vivo
# [21] = tested on: Mus musculus; experiment: Time duration for plasma concentration staying above IC50 in Trypanosoma brucei rhodesiense STIB900 infected Swiss Webster mouse at 50 mg/kg, po dosed 24 hrs post infection every 12 hrs for 4 days
# [22] = tested on: Trypanosoma brucei; experiment: Inhibition of protein synthesis in Trypanosoma brucei assessed as reduction in [3H]L-histidine incorporation into proteins incubated for 4 hrs by scintillation counting; type: functional, organism-based
# [23] = tested on: Trypanosoma brucei rhodesiense; experiment: Antiparasitic activity against Trypanosoma brucei rhodesiense STIB900 infected in Swiss Webster mouse assessed as reduction in parasitemia at 50 mg/kg, po dosed 24 hrs post infection every 12 hrs for 4 days measured 72 hrs post infection by microscopy; type: functional; set-up: scale not given: the % may be the effect or the level left; in short: as §6
# [24] = tested on: Trypanosoma brucei rhodesiense; experiment: Antiparasitic activity against Trypanosoma brucei rhodesiense STIB900 infected in Swiss Webster mouse assessed as reduction in parasitemia at 50 mg/kg, po dosed 24 hrs post infection every 12 hrs for 4 days measured 96 hrs post infection by microscopy; type: functional; set-up: scale not given: the % may be the effect or the level left; in short: as §6
# [25] = tested on: Trypanosoma brucei rhodesiense; experiment: Antiparasitic activity against Trypanosoma brucei rhodesiense STIB900 infected in Swiss Webster mouse assessed as reduction in parasitemia at 50 mg/kg, po dosed 24 hrs post infection every 12 hrs for 4 days measured 120 hrs post infection by microscopy; type: functional, organism-based; set-up: dose 50 mg/kg
# [26] = Drug level in Swiss Webster mouse brain at 5 mg/kg, ip after 60 mins by MS/MS method; type: ADME, organism-based; set-up: dose 5 mg/kg, route intraperitoneal; details: read-out: Drug uptake
# In short: (§7)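 Female Swiss Webster mice, 6-8 weeks old, three per compound, given 5 mg/kg IP in 5% DMSO/3% EtOH/7% Tween 80 saline. Killed at 1 h. Plasma and homogenised brain extracted with acetonitrile containing an extraction standard, with spiked blank brains used for standardisation. Quantified by LC-MS/MS.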
# [27] = Plasma concentration in Swiss Webster mouse at 5 mg/kg, ip after 60 mins by MS/MS method; type: ADME, organism-based; set-up: dose 5 mg/kg, route intraperitoneal; in short: as §7
# Sequence of ATP-dependent translocase ABCB1 (P08183 whole entry): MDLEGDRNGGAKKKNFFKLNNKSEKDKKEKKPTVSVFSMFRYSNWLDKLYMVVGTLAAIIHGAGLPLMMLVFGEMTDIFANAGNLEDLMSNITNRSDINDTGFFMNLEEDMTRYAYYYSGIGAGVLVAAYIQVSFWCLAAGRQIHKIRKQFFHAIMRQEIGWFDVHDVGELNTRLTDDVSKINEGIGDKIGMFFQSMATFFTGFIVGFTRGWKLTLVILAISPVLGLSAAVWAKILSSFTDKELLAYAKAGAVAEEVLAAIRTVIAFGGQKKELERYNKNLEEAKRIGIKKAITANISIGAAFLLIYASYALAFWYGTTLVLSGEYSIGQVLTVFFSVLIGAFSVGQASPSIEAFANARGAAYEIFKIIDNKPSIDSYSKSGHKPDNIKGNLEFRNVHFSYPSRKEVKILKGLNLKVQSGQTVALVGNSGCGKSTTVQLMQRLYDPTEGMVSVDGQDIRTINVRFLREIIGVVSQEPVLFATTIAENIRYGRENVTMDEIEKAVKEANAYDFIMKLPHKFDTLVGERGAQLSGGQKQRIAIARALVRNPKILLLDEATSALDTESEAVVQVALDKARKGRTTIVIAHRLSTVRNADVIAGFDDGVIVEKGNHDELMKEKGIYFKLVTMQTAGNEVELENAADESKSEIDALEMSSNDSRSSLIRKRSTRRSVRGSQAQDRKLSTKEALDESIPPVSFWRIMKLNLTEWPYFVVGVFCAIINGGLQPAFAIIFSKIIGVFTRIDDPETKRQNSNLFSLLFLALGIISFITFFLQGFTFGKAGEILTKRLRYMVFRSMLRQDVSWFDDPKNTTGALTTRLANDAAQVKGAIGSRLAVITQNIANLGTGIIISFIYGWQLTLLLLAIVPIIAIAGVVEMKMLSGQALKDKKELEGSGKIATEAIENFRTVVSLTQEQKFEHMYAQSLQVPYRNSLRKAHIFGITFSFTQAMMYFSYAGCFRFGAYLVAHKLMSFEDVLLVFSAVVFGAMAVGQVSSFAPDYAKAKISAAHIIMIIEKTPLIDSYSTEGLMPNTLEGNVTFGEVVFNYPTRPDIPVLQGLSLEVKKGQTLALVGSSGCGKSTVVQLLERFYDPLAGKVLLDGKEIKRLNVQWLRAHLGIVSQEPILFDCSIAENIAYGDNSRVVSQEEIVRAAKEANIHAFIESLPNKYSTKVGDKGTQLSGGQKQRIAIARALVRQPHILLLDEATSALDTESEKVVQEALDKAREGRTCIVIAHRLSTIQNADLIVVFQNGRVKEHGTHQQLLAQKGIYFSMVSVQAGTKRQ
smiles,measurement,setting,value
COc1cc(Cl)cc(CNCCCNC(=O)Nc2ccsc2)c1,ΔTm,[1],7.9 °C
same,IC50,[2],19 nM
same,Ratio IC50,[3],347
same,EC50,[4],150 nM
same,EC50,[5],22000 nM
same,Papp,[6],9.7 ×10⁻⁶ cm/s
same,Cmax,[7],1290 nM
same,Tmax,[8],30 min
same,half-life,[9],82 min
same,AUC at 6 h,[10],2.68 µM·h
same,AQ,[11],0.53
same,selectivity ratio,[12],147
same,selectivity ratio,[13],147
CCOc1ccccc1CNCCCNC(=O)Nc1ccccc1,ΔTm,[1],1.1 °C
N=C(NCCCNCc1cc(Cl)cc(Cl)c1)Nc1ccccc1,ΔTm,[1],4.5 °C
O=C(NCCCNCc1cc(Cl)cc(Cl)c1)Nc1ccccn1,ΔTm,[1],4.5 °C
O=C(NCCCNCc1cc(Cl)cc(Cl)c1)Nc1cccc(F)c1,ΔTm,[1],7.7 °C
same,IC50,[2],110 nM
same,Ratio IC50,[3],39
same,EC50,[4],757 nM
same,EC50,[14],17900 nM
O=C(NCCCNCc1cc(Cl)cc(Cl)c1)Nc1ccc(F)cc1,ΔTm,[1],6.3 °C
CCOc1ccc(CNCCCNC(=O)Nc2ccccc2)cc1,ΔTm,[1],0.5 °C
O=C(NCCCNCc1cc(Cl)cc(Cl)c1)Nc1ccsc1,ΔTm,[1],8.3 °C
same,IC50,[2],28 nM
same,Ratio IC50,[3],155
same,EC50,[4],220 nM
same,EC50,[14],13000 nM
same,Papp,[6],17.2 ×10⁻⁶ cm/s
same,Cmax,[15],3700 nM
same,Tmax,[8],30 min
same,t1/2,[16],63 min
same,AUC,[17],464 µM·min
same,Activity,[18],94%
same,EC50,[19],420 nM
same,Activity,[20],Non-toxic
same,AQ,[11],0.42
same,Time,[21],<6 h
same,inhibition,[22],Dose-dependent effect
same,selectivity ratio,[12],55
same,selectivity ratio,[13],59
same,Activity,[23],80%
same,Activity,[24],63%
same,Activity,[25],inactive
C[C@@H]1C[C@@H]([C@H](O)CC2CC(=O)NC(=O)C2)C(=O)[C@@H](C)C1,inhibition,[22],Dose-dependent effect
CC(C)NCC(O)COc1cccc2ccccc12 (centres undefined) [PROPRANOLOL],AQ,[11],< 0.5
O=C(NCCCNCc1cc(Cl)cc(Cl)c1)Nc1ccccc1,ΔTm,[1],7.8 °C
same,IC50,[2],57 nM
same,EC50,[4],415 nM
same,EC50,[14],20000 nM
same,Papp,[6],35.6 ×10⁻⁶ cm/s
same,concentration at 1 h,[26],1800 nM
same,Cmax,[7],1350 nM
same,Tmax,[8],30 min
same,half-life,[9],65 min
same,AUC at 6 h,[10],2.53 µM·h
same,concentration at 1 h,[27],120 nM
same,AQ,[11],0.21
O=C(NCCCNCc1cc(Cl)cc(Cl)c1)Nc1ccccc1O,ΔTm,[1],8.4 °C
same,IC50,[2],39 nM
same,Ratio IC50,[3],95
same,EC50,[4],210 nM
same,EC50,[14],> 20000 nM
O=C(NCCCNCc1ccccc1Cl)Nc1ccccc1,ΔTm,[1],1.9 °C
COc1cccc(CNCCCNC(=O)Nc2ccccc2)c1,ΔTm,[1],4.7 °C
O=C(NCCCNCc1cc(Cl)cc(Cl)c1)Nc1cccc(O)c1,ΔTm,[1],7.7 °C
same,IC50,[2],29 nM
same,Ratio IC50,[3],187
same,EC50,[4],170 nM
same,EC50,[5],12000 nM
same,Papp,[6],2.9 ×10⁻⁶ cm/s
same,AQ,[11],0.62
O=C(NCCCNCc1ccc(Cl)cc1)Nc1ccccc1,ΔTm,[1],2.5 °C
O=C(NCCCNCc1cc(Cl)cc(Cl)c1Cl)Nc1ccccc1,ΔTm,[1],6.4 °C
